Results taken from ChEMBL document CHEMBL1124364, “3-Sulfonyl-1-carba-1-dethiacephems” (1989).
In brackets after ≈: the same amount, converted by molar mass.

What was measured:
Type in all cases: functional
[1] = test system: Klebsiella; test: Minimum inhibitory concentration against Klebsiella (X26); settings: Klebsiella; read-out: MIC
Outline: (§1)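 Agar dilution: compounds diluted in 0.1 M phosphate buffer pH 7.0 and incorporated into Mueller-Hinton agar with 1% Bacto-Supplement C at 50 °C. Fresh overnight cultures diluted to about 1×10^4 cells/µL; 1 µL spotted on plates. Incubated overnight at 35 °C in ambient air. MIC taken as the lowest concentration preventing visible growth.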

[2] = test system: Salmonella; test: Minimum inhibitory concentration against Salmonella (X514); outline: as §1
[3] = test system: Pseudomonas aeruginosa; test: Minimum inhibitory concentration against Pseudomonas aeruginosa (X528); settings: Pseudomonas aeruginosa; read-out: MIC; outline: as §1
[4] = test system: Streptococcus pyogenes; test: Minimum inhibitory concentration against Streptococcus pyogenes (C203); outline: as §1
[5] = test system: Staphylococcus aureus; test: Minimum inhibitory concentration against Staphylococcus aureus (X1.1); settings: Staphylococcus aureus; read-out: MIC; outline: as §1
[6] = test system: Streptococcus pneumoniae; test: Minimum inhibitory concentration against Streptococcus pneumoniae (PARK); outline: as §1
[7] = test system: Morganella morganii; test: Minimum inhibitory concentration against Proteus morganii (PR 15); settings: Morganella morganii; read-out: MIC; outline: as §1
[8] = test system: Enterobacter cloacae; test: Minimum inhibitory concentration against Enterobacter cloacae (265A beta-lactamase containing); settings: Enterobacter cloacae; read-out: MIC; outline: as §1
[9] = test system: Enterobacter cloacae; test: Minimum inhibitory concentration against Enterobacter cloacae (EB5); settings: Enterobacter cloacae; read-out: MIC; outline: as §1
[10] = test system: Klebsiella; test: Minimum inhibitory concentration against Klebsiella (KAE beta-lactamase containing); settings: Klebsiella; read-out: MIC; outline: as §1
[11] = test system: Escherichia coli; test: Minimum inhibitory concentration against Escherichia coli (EC14); settings: Escherichia coli; read-out: MIC; outline: as §1
[12] = test system: Staphylococcus epidermidis; test: Minimum inhibitory concentration against Staphylococcus epidermidis (222); settings: Staphylococcus epidermidis; read-out: MIC; outline: as §1
[13] = test system: Providencia rettgeri; test: Minimum inhibitory concentration against Proteus rettgeri (C24); settings: Providencia rettgeri; read-out: MIC; outline: as §1
[14] = test system: Haemophilus influenzae; test: Minimum inhibitory concentration against Haemophilus influenzae (C.L.); outline: as §1
[15] = test system: Escherichia coli; test: Minimum inhibitory concentration against Escherichia coli (TEM beta-lactamase containing); settings: Escherichia coli; read-out: MIC; outline: as §1
[16] = Streptococcus pyogenes, read-out: MIC
[17] = Streptococcus pneumoniae, read-out: MIC
[18] = Haemophilus influenzae, read-out: MIC

| MIC [1] | MIC ([2]; Salmonella, read-out: MIC) | MIC [3] | MIC [4, 16] | MIC [5] | MIC [6, 17] | MIC [7] | MIC [8] | MIC [9] | MIC [10] | MIC [11] | MIC [12] | MIC [13] | MIC [14, 18] | MIC [15] | MIC [2] | MIC [4] | MIC [6] | MIC [14] | SMILES |
| --- | --- | --- | --- | --- | --- | --- | --- | --- | --- | --- | --- | --- | --- | --- | --- | --- | --- | --- | --- |
| 0.06 µg/mL (≈ 0.131 µM) | 0.06 µg/mL (≈ 0.131 µM) | > 128 µg/mL | 0.03 µg/mL (≈ 0.0656 µM) | 8 µg/mL (≈ 17.5 µM) | 0.03 µg/mL (≈ 0.0656 µM) | 2 µg/mL (≈ 4.37 µM) | > 128 µg/mL | 1 µg/mL (≈ 2.19 µM) | > 128 µg/mL | 0.06 µg/mL (≈ 0.131 µM) | 16 µg/mL (≈ 35 µM) | 0.125 µg/mL (≈ 0.273 µM) | 0.25 µg/mL (≈ 0.546 µM) |  |  |  |  |  | CCS(=O)(=O)C1=C(C(=O)O)N2C(=O)[C@@H](NC(=O)/C(=N/OC)c3csc(N)n3)[C@H]2CC1 |
| 0.06 µg/mL (≈ 0.135 µM) | 0.125 µg/mL (≈ 0.282 µM) | > 128 µg/mL | 0.06 µg/mL (≈ 0.135 µM) | 16 µg/mL (≈ 36.1 µM) | 0.06 µg/mL (≈ 0.135 µM) | 1 µg/mL (≈ 2.25 µM) | > 128 µg/mL | 2 µg/mL (≈ 4.51 µM) | 64 µg/mL (≈ 144 µM) | 0.25 µg/mL (≈ 0.564 µM) | 32 µg/mL (≈ 72.2 µM) | 0.5 µg/mL (≈ 1.13 µM) | 0.25 µg/mL (≈ 0.564 µM) | 1 µg/mL (≈ 2.25 µM) |  |  |  |  | CO/N=C(/C(=O)N[C@@H]1C(=O)N2C(C(=O)O)=C(S(C)(=O)=O)CC[C@H]12)c1csc(N)n1 |
| 0.125 µg/mL (≈ 0.265 µM) | 0.06 µg/mL (≈ 0.127 µM) | > 128 µg/mL | 2 µg/mL (≈ 4.24 µM) | 8 µg/mL (≈ 17 µM) | 0.06 µg/mL (≈ 0.127 µM) | 4 µg/mL (≈ 8.48 µM) | > 128 µg/mL | 1 µg/mL (≈ 2.12 µM) | > 128 µg/mL | 0.25 µg/mL (≈ 0.53 µM) | 16 µg/mL (≈ 33.9 µM) | 0.25 µg/mL (≈ 0.53 µM) | 0.5 µg/mL (≈ 1.06 µM) | 1 µg/mL (≈ 2.12 µM) |  |  |  |  | CO/N=C(/C(=O)N[C@@H]1C(=O)N2C(C(=O)O)=C(S(=O)(=O)C(C)C)CC[C@H]12)c1csc(N)n1 |
| 1 µg/mL (≈ 1.91 µM) | 4 µg/mL (≈ 7.63 µM) | > 128 µg/mL | 0.03 µg/mL (≈ 0.0572 µM) | 4 µg/mL (≈ 7.63 µM) | 0.03 µg/mL (≈ 0.0572 µM) | 2 µg/mL (≈ 3.81 µM) | > 128 µg/mL | 8 µg/mL (≈ 15.3 µM) | > 128 µg/mL | 2 µg/mL (≈ 3.81 µM) | 8 µg/mL (≈ 15.3 µM) | 16 µg/mL (≈ 30.5 µM) | 0.25 µg/mL (≈ 0.477 µM) | 8 µg/mL (≈ 15.3 µM) |  |  |  |  | CO/N=C(/C(=O)N[C@@H]1C(=O)N2C(C(=O)O)=C(S(=O)(=O)c3c(C)noc3C)CC[C@H]12)c1csc(N)n1 |

More lines, now with the values behind:

| SMILES | MIC [1] | MIC ([2]; Salmonella, read-out: MIC) | MIC [3] | MIC [4, 16] | MIC [5] | MIC [6, 17] | MIC [7] | MIC [8] | MIC [9] | MIC [10] | MIC [11] | MIC [12] | MIC [13] | MIC [14, 18] | MIC [15] | MIC [2] | MIC [4] | MIC [6] | MIC [14] |
| --- | --- | --- | --- | --- | --- | --- | --- | --- | --- | --- | --- | --- | --- | --- | --- | --- | --- | --- | --- |
| CO/N=C(/C(=O)N[C@@H]1C(=O)N2C(C(=O)O)=C(S(=O)(=O)c3cccnc3)CC[C@H]12)c1csc(N)n1 | 2 µg/mL (≈ 3.95 µM) | 2 µg/mL (≈ 3.95 µM) | > 128 µg/mL | 0.06 µg/mL (≈ 0.118 µM) | 16 µg/mL (≈ 31.6 µM) | 0.125 µg/mL (≈ 0.247 µM) | > 128 µg/mL | > 128 µg/mL | 16 µg/mL (≈ 31.6 µM) | > 128 µg/mL | 1 µg/mL (≈ 1.97 µM) | 32 µg/mL (≈ 63.2 µM) | > 128 µg/mL | 1 µg/mL (≈ 1.97 µM) | 4 µg/mL (≈ 7.9 µM) |  |  |  |  |
| CS(=O)(=O)C1=C(C(=O)O)N2C(=O)[C@@H](NC(=O)COc3ccccc3)[C@H]2CC1 (stereo in doubt; 7) | 8 µg/mL (≈ 20.3 µM) |  | > 128 µg/mL |  | 0.25 µg/mL (≈ 0.634 µM) |  | > 128 µg/mL | > 128 µg/mL | > 128 µg/mL | > 128 µg/mL | 4 µg/mL (≈ 10.1 µM) | 0.5 µg/mL (≈ 1.27 µM) | > 128 µg/mL |  | > 128 µg/mL | 8 µg/mL (≈ 20.3 µM) | 0.015 µg/mL (≈ 0.038 µM) | 0.06 µg/mL (≈ 0.152 µM) | 16 µg/mL (≈ 40.6 µM) |
